Laboratory results from ChEMBL document CHEMBL4387722.

How the values were obtained:
[1] = molecular target: T1, Phosphotyrosine protein phosphatase (Mycobacterium tuberculosis, UniProt A0A045ISB3); assay: Inhibition of Mycobacterium tuberculosis His-tagged PtpB expressed in Escherichia coli Rosetta 2 (DE3) using pNPP as substrate after 30 mins by spectrophotometric method
T1 sequence (A0A045ISB3 whole entry): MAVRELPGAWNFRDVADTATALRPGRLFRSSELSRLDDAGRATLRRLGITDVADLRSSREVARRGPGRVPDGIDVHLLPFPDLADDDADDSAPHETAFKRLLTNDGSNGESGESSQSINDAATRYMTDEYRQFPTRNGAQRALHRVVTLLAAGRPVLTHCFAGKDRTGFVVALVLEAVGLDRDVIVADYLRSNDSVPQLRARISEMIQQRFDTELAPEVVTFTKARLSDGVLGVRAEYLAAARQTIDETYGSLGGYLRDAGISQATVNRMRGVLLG

[2] = molecular target: T2, Tyrosine-protein phosphatase non-receptor type 1 (Homo sapiens, UniProt P18031); assay: Inhibition of human PTPN1 expressed in Escherichia coli Rosetta 2 (DE3) using pNPP as substrate after 45 mins by spectrophotometric method
T2 sequence (P18031 whole entry): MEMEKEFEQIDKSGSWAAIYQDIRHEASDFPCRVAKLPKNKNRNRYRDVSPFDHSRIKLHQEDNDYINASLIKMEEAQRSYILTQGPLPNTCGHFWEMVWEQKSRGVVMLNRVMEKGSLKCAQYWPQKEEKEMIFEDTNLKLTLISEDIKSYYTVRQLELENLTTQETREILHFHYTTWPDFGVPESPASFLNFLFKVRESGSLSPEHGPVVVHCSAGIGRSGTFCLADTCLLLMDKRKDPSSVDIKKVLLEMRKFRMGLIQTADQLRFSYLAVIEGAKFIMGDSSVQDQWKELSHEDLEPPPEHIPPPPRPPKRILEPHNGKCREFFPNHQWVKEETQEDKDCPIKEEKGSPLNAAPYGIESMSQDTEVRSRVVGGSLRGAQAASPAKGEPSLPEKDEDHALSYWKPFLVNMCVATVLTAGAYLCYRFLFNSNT

[3] = molecular target: T3, Tyrosine-protein phosphatase non-receptor type 2 (Homo sapiens, UniProt P17706); assay: Inhibition of human PTPN2 expressed in Escherichia coli Rosetta 2 (DE3) using pNPP as substrate after 45 mins by spectrophotometric method
T3 sequence (P17706 whole entry): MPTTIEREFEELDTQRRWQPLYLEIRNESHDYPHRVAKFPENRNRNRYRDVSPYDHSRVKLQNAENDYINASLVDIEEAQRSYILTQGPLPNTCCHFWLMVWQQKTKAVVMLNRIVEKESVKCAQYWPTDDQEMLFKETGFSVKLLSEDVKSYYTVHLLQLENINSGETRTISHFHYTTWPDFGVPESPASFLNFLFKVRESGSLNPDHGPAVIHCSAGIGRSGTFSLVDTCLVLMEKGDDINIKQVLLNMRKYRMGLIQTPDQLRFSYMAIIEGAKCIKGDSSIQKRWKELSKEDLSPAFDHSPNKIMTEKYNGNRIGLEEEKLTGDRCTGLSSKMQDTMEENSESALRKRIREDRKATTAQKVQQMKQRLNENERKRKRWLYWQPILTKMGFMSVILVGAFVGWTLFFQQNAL

[4] = molecular target: T4, Tyrosine-protein phosphatase non-receptor type 5 (Homo sapiens, UniProt P54829); assay: Inhibition of human PTPN5 expressed in Escherichia coli Rosetta 2 (DE3) using pNPP as substrate after 45 mins by spectrophotometric method
T4 sequence (P54829 whole entry): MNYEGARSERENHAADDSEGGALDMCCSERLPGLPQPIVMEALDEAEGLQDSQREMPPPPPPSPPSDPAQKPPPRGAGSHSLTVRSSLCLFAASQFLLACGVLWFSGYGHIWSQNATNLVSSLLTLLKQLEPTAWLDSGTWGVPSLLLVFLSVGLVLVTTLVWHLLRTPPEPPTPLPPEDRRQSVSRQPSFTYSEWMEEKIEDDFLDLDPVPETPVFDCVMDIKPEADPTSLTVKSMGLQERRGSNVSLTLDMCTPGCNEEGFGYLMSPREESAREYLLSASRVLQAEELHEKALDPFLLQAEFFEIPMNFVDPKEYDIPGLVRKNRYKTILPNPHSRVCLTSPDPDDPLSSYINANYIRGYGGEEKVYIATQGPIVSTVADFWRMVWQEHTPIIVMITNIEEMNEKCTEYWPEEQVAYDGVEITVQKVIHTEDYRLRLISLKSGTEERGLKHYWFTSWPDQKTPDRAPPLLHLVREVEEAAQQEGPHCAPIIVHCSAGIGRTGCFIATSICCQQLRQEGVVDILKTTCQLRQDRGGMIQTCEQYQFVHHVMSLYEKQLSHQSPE

[5] = system: Mycobacterium tuberculosis; assay: Antitubercular activity against Mycobacterium tuberculosis H37Rv after 5 days at 200 uM relative to control; format: functional; details: 120 h
How it was run: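 M. tuberculosis grown in liquid culture with compound at a fixed 200 μM for 5 days. Growth inhibition expressed as percent of control.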

[6] = system: Mycobacterium tuberculosis; assay: Antitubercular activity against Mycobacterium tuberculosis H37Rv after 5 days; format: functional, organism-based; details: 120 h
[7] = Inhibition of refolded rhodanese (unknown origin) preincubated with Escherichia coli GroEL/GroES for 60 mins by measuring rhodanese enzyme activity followed by compound addition by Fe(SCN)3 dye based spectrometric analysis; parameters: species or system Homo sapiens
[8] = molecular target: T5, Malate dehydrogenase, mitochondrial (Sus scrofa, UniProt P00346); assay: Inhibition of refolded pig heart mitochondrial MDH preincubated with Escherichia coli GroEL/GroES for 45 mins using sodium mesoxalate as substrate followed by compound addition and measured after 20 to 30 mins by spectrometric analysis
T5 sequence (P00346 whole entry): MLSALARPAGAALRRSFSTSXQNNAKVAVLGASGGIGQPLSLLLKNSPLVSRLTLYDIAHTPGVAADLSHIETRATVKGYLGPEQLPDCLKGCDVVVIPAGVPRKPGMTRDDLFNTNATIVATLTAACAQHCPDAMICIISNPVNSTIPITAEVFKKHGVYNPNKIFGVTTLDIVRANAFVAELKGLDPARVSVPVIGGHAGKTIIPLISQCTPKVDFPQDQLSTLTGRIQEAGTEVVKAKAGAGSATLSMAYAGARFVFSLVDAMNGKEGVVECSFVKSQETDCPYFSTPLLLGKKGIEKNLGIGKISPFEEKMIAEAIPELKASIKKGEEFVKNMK

[9] = molecular target: T6, E. coli GroEL/ES (Escherichia coli, UniProt P0A6F5); assay: Inhibition of Escherichia coli GroEL expressed in Escherichia coli DH5alpha/Escherichia coli GroES expressed in Escherichia coli BL21 (DE3) assessed as reduction in GroEL/GroES-mediated denatured rhodanese refolding by measuring rhodanese enzyme activity after 45 mins by Fe(SCN)3 dye based spectrometric analysis
[10] = molecular target: T6, E. coli GroEL/ES; assay: Inhibition of Escherichia coli GroEL expressed in Escherichia coliDH5alpha/Escherichia coli GroES expressed in Escherichia coli BL21 (DE3) assessed as reduction in GroEL/GroES-mediated denatured pig heart mitochondrial MDH refolding by measuring MDH enzyme activity using sodium mesoxalate as substrate after 20 to 40 mins by spectrometric analysis
[11] = molecular target: HSP60/HSP10 (Homo sapiens, UniProt P10809); assay: Inhibition of human HSP60 expressed in Escherichia coli Rosetta 2(DE3)/human HSP10 expressed in Escherichia coli Rosetta 2(DE3) pLysS cells assessed as reduction in HSP60/HSP10-mediated denatured pig heart mitochondrial MDH refolding by measuring MDH enzyme activity using sodium mesoxalate as substrate after 40 to 60 mins by spectrometric analysis
[12] = Cytotoxicity against human THLE3 cells assessed as reduction in cell viability after 48 hrs by Alamar blue assay; format: cell-based
How it was run: (§1)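 Alamar Blue viability read-out. Human liver (THLE-3) and kidney (HEK 293) cells incubated with compound for 48 h. Tested in dose-response to derive CC50.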

[13] = Cytotoxicity against human HEK293 cells assessed as reduction in cell viability after 48 hrs by Alamar blue assay; format: cell-based; how it was run: as §1

Chain of HSP60/HSP10 (P10809 whole entry): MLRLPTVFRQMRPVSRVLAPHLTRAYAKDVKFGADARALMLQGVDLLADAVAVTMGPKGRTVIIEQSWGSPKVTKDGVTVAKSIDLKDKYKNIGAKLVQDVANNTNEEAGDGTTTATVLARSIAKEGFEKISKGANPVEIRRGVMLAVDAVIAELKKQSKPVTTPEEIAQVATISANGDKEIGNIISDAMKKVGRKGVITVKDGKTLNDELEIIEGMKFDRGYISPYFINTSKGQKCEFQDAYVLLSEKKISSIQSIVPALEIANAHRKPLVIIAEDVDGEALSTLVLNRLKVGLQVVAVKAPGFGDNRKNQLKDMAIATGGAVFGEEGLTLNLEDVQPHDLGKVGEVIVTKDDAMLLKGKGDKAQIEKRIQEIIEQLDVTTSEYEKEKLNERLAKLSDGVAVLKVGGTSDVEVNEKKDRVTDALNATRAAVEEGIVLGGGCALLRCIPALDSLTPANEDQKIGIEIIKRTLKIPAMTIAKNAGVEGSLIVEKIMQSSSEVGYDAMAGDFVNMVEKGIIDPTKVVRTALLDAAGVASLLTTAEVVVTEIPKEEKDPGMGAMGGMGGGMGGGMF
Chain of HSP60/HSP10 (P61604 whole entry, further chain): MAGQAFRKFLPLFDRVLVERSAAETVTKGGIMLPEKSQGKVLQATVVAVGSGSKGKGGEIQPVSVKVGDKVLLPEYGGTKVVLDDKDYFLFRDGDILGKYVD
T6 sequence (P0A6F5 whole entry, looked up): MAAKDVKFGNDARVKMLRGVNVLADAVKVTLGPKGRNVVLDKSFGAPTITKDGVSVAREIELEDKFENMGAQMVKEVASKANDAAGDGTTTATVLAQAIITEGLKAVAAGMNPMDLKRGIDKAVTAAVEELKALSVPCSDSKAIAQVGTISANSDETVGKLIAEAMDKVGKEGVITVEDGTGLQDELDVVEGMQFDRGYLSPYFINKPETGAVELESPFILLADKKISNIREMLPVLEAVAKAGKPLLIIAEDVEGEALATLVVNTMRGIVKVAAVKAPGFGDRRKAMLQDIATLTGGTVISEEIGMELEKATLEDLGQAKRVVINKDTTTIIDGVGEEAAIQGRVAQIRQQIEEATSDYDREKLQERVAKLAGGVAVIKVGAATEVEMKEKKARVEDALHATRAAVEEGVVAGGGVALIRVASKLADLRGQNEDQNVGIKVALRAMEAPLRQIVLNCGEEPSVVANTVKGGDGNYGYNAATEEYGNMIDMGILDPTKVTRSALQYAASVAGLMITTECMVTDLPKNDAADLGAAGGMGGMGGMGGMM

Compound	IC50 [1] [µM]	IC50 [2] [µM]	IC50 [3] [µM]	IC50 [4] [µM]	inhibition at 200 µM [5] [%]	EC50 [6] [µM]	IC50 [7] [µM]	IC50 [8] [µM]	IC50 [9] [µM]	IC50 [10] [µM]	IC50 [11] [µM]	CC50 at 48 h [12] [µM]	CC50 at 48 h [13] [µM]
Cc1ccccc1S(=O)(=O)Nc1ccc2oc(-c3ccccc3)nc2c1	59	41	29	30	61	197	> 100	> 63	127	> 100	> 100	35	57
O=S(=O)(Nc1ccc(-c2nc3ccccc3o2)cc1)c1cccc(C(F)(F)F)c1	49	44	48	40	50	> 200	> 100	> 63	170	53	57	82	> 100
CCc1ccc(S(=O)(=O)Nc2ccc(-c3nc4ccccc4o3)cc2)cc1	46	37	36	31	82	153	> 100	> 63	172	91	> 100	77	82
O=S(=O)(Nc1ccc2oc(-c3ccccc3)nc2c1)c1ccc(Cl)s1	54	76	72	44	71	> 200	> 100	> 63	234	> 100	70	43	> 100
O=S(=O)(Nc1ccc(-c2nc3ccccc3o2)cc1)c1ccc(C(F)(F)F)cc1	52	35	38	39	78	161	> 100	> 63	159	77	50	71	94
C=Cc1ccc(S(=O)(=O)Nc2ccc(-c3nc4ccccc4o3)cc2)cc1	52	47	33	31	73	> 200	> 100	> 63	165	91	> 100	82	> 100
O=S(=O)(Nc1ccc(-c2nc3ccccc3o2)cc1)c1ccccc1Cl	47	59	64	51	11		> 100	> 63	171	86	> 100	> 100	> 100
O=S(=O)(Nc1ccc(-c2nc3ccccc3o2)cc1)c1ccc(Cl)c(Cl)c1	25	29	33	30	37		> 100	> 63	104	43	25	84	> 100
O=S(=O)(Nc1ccc2oc(-c3ccccc3)nc2c1)c1cccc(O)c1	98	> 100	> 100	72	3		> 100	> 63	103	58	76	79	> 100
O=S(=O)(Nc1ccc2oc(-c3ccccc3)nc2c1)c1ccc(F)cc1	85	78	61	41	47		> 100	> 63	195	> 100	> 100	38	68
O=S(=O)(Nc1ccc(-c2nc3ccccc3o2)cc1)c1ccc(Cl)cc1	46	43	42	36	7		> 100	> 63	151	> 100	61	81	> 100
COc1ccccc1S(=O)(=O)Nc1ccc2oc(-c3ccccc3)nc2c1	67	37	34	38	3		> 100	> 63	89	85	> 100	29	41
O=S(=O)(Nc1ccc2oc(-c3ccccc3)nc2c1)c1ccccc1F	80	59	69	44	12		> 100	> 63	171	> 100	> 100	53	72
O=S(=O)(Nc1ccc2oc(-c3ccccc3)nc2c1)c1ccc(Cl)c(C(F)(F)F)c1	40	40	34	28	0		> 100	> 63	132	92	> 100	47	66
